This is an account of results in ChEMBL document CHEMBL2331506, “Design, synthesis, antiviral and cytostatic evaluation of novel isoxazolidine nucleotide analogues with a carbamoyl linker” (Bioorg Med Chem, 2013).

The source made the active and inactive calls. No rule for the calls is given here.

For one data set, the system named is HEL. The data set is described as follows: Cytotoxicity against human HEL cells assessed as alteration of cell morphology up to 100 uM by microscopic analysis. The format is cell-based. The essentials:
(§1)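 Uninfected host-cell cultures were exposed to compound and examined by microscopy. Cytotoxicity was expressed as the minimum cytotoxic concentration (MCC) causing a microscopically detectable alteration of normal cell morphology.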

Data set [1] relates to Human alphaherpesvirus 1. As to the kind of experiment: Antiviral activity against thymidine kinase-deficient, ACV-resistant Herpes simplex virus 1 KOS infected in human HEL cells assessed as reduction of virus-induced cytopathogenicity at 250 uM. The class given is functional, organism-based. Put shortly:
(§2)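 Confluent cell monolayers were infected with 100 CCID50 of virus while exposed to varying compound concentrations. Cytopathicity was scored once it was complete in untreated infected controls. EC50 was taken as the concentration that reduced virus-induced cytopathogenicity by 50%.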
In general terms: Cytopathic effects are the visible damage that an infection or toxin causes in cultured cells.

Data set [2] has as its system Vesicular stomatitis virus. The data set is described as follows: Antiviral activity against Vesicular stomatitis virus infected in human HEL cells assessed as reduction of virus-induced cytopathogenicity at 250 uM. The format is functional, organism-based. Put shortly:
as §2

For data set [3], the system named is Vesicular stomatitis virus. As to the kind of experiment: Antiviral activity against Vesicular stomatitis virus infected in human HeLa cells assessed as reduction of virus-induced cytopathogenicity at 250 uM. The class given is functional, organism-based. Put shortly: as §2
A further data set relates to Feline coronavirus. As to the kind of experiment: Antiviral activity against Feline coronavirus infected in cat CRFK cells assessed as reduction of virus-induced cytopathogenicity at 250 uM. The format is functional, organism-based.
Data set [4] deals with Respiratory syncytial virus. As to the kind of experiment: Antiviral activity against Respiratory syncytial virus long infected in human HeLa cells assessed as reduction of virus-induced cytopathogenicity at 250 uM. The class given is functional, organism-based. The essentials:
(§3)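 Confluent monolayers (HEL fibroblasts, Vero, or HeLa cells as listed) were infected with 100 CCID50 of virus in the presence of varying compound concentrations. Virus-induced cytopathicity or plaque formation was scored once cytopathicity was complete in untreated infected controls. EC50 was taken as the concentration reducing cytopathogenicity or plaque formation by 50%.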

Data set [5] has as its system Influenza A virus. The data set is described as follows: Antiviral activity against Influenza A virus H3N2 infected in dog MDCK cells assessed as reduction of virus-induced cytopathogenicity at 250 uM. The class given is functional, organism-based. Put shortly:
as §2

For a further data set, the system named is Punta Toro virus. The data set is described as follows: Antiviral activity against Punta Toro virus infected in african green monkey Vero cells assessed as reduction of virus-induced cytopathogenicity at 250 uM. The format is functional, organism-based. Put shortly: as §3
Another data set deals with Human respirovirus 3. The data set is described as follows: Antiviral activity against Parainfluenza virus 3 infected in african green monkey Vero cells assessed as reduction of virus-induced cytopathogenicity at 250 uM. The class given is functional, organism-based. The essentials:
as §3

The test system of a further data set is Coxsackievirus B4. As to the kind of experiment: Antiviral activity against Coxsackievirus B4 infected in african green monkey Vero cells assessed as reduction of virus-induced cytopathogenicity at 250 uM. The class given is functional, organism-based. Put shortly: as §3
Data set [6] has as its system Human immunodeficiency virus 1. As to the kind of experiment: Antiviral activity against Human immunodeficiency virus 1 3B infected in human CEM cells assessed as reduction of virus-induced giant cell formation at 250 uM after 4 to 5 days. The format is functional, organism-based. To be noted: CCRF-CEM. Put shortly:
(§4)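 CEM cells at 3 × 10^5 cells/mL were infected with HIV at 100 CCID50 per mL in the presence of compound dilutions. They were held 4–5 days at 37 °C in humidified CO2. Syncytium (giant cell) formation was scored microscopically, and EC50 was taken as the concentration inhibiting giant cell formation by 50%.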

Data set [7] has as its system Influenza A virus. The data set is described as follows: Antiviral activity against Influenza A virus H1N1 infected in dog MDCK cells assessed as reduction of virus-induced cytopathogenicity at 250 uM. The format is functional, organism-based. The essentials:
as §2

The subject of data set [8] is Mammalian orthoreovirus 1. The data set is described as follows: Antiviral activity against Reovirus 1 infected in african green monkey Vero cells assessed as reduction of virus-induced cytopathogenicity at 250 uM. The format is functional, organism-based. Put shortly: as §3
A further data set concerns Influenza B virus. The data set is described as follows: Antiviral activity against Influenza B virus infected in dog MDCK cells assessed as reduction of virus-induced cytopathogenicity at 250 uM. The class given is functional, organism-based. Put shortly:
as §2

In the next data set the test system is Vero. As to the kind of experiment: Cytotoxicity against african green monkey Vero cells assessed as alteration of cell morphology up to 100 uM by microscopic analysis. The format is cell-based. To be noted: chlorocebus sabaeus. The essentials: as §1
Another data set has as its system MDCK. As to the kind of experiment: Cytotoxicity against dog MDCK cells assessed as alteration of cell morphology up to 100 uM by microscopic analysis. The format is cell-based, Canis lupus familiaris. The essentials: as §1
For data set [9], the system named is Human immunodeficiency virus 2. The data set is described as follows: Antiviral activity against Human immunodeficiency virus 2 ROD infected in human CEM cells assessed as reduction of virus-induced giant cell formation at 250 uM after 4 to 5 days. The format is functional, organism-based. To be noted: CCRF-CEM. Put shortly: as §4
The subject of the next data set is Human alphaherpesvirus 2. The data set is described as follows: Antiviral activity against Herpes simplex virus 2 G infected in human HEL cells assessed as reduction of virus-induced cytopathogenicity at 250 uM. To be noted: strain G. The format is functional, organism-based. Put shortly:
as §3

Data set [10] is described as follows: Cytotoxicity against cat CRFK cells assessed as alteration of cell morphology up to 100 uM by microscopic analysis. The class given is cell-based, Felis catus. The essentials: as §1
In another data set the test system is Felid alphaherpesvirus 1. As to the kind of experiment: Antiviral activity against Feline herpes virus infected in cat CRFK cells assessed as reduction of virus-induced cytopathogenicity at 250 uM. The class given is functional, organism-based.
In data set [11] the test system is Human alphaherpesvirus 1. As to the kind of experiment: Antiviral activity against Herpes simplex virus 1 KOS infected in human HEL cells assessed as reduction of virus-induced cytopathogenicity at 250 uM. The format is functional, organism-based. Put shortly:
as §3

A further data set has as its system Sindbis virus. As to the kind of experiment: Antiviral activity against Sindbis virus infected in african green monkey Vero cells assessed as reduction of virus-induced cytopathogenicity at 250 uM. The format is functional, organism-based. Put shortly: as §3
The subject of a further data set is HeLa. The data set is described as follows: Cytotoxicity against human HeLa cells assessed as alteration of cell morphology up to 100 uM by microscopic analysis. The class given is cell-based. The essentials: as §1

Take `CCOP(=O)(OCC)[C@H]1C[C@H](C(=O)Nc2cccc(C)c2)ON1C` (racemic): the Activity entry (with HEL; in the data set with Vero; with MDCK; in data set [10]; in the data set with HeLa) was “Non-toxic” in each case. For the same compound, the inhibition entry (with Human alphaherpesvirus 1 [1]; in [2]; in [3]; in the data set on Feline coronavirus; in [4]; in the data set on Influenza A virus [5]) was “inactive” in each case. Also, the inhibition entry (with Punta Toro virus; in the data set with Human respirovirus 3; in the data set with Coxsackievirus B4; in data set [6]; with Influenza A virus [7]; in data set [8]) was “inactive” each time. Also, the inhibition entry (in the data set with Influenza B virus; in data set [9]; with Human alphaherpesvirus 2; in the data set on Felid alphaherpesvirus 1; with Human alphaherpesvirus 1 [11]; with Sindbis virus) was “inactive” each time.
Consider `CCOP(=O)(OCC)[C@@H]1C[C@H](C(=O)Nc2ccc(F)cc2F)ON1C` (mixture of isomers), for which the Activity entry (in the data set with HEL; in the data set on Vero; with MDCK; in [10]; in the data set on HeLa) was “Non-toxic” each time. For the same compound, the inhibition result (in the data set on Human alphaherpesvirus 1 [1]; in data set [2]; in data set [3]; in the data set with Feline coronavirus; in data set [4]; with Influenza A virus [5]) was “inactive” in each case. Also, the inhibition result (in the data set with Punta Toro virus; in the data set with Human respirovirus 3; in the data set with Coxsackievirus B4; in data set [6]; in the data set with Influenza A virus [7]; in data set [8]) was “inactive” in each case. Also, the inhibition result (in the data set with Influenza B virus; in [9]; with Human alphaherpesvirus 2; in the data set on Felid alphaherpesvirus 1; with Human alphaherpesvirus 1 [11]; in the data set with Sindbis virus) was “inactive” each time.
For `CCOP(=O)(OCC)[C@@H]1C[C@H](C(=O)Nc2ccc(Br)cc2)ON1C` (mixture of isomers), the Activity entry (with HEL; in the data set on Vero; in the data set on MDCK; in [10]; in the data set with HeLa) was “Non-toxic” in each case. Further, the inhibition entry (in the data set with Human alphaherpesvirus 1 [1]; in [2]; in data set [3]; in the data set with Feline coronavirus; in data set [4]; with Influenza A virus [5]) was “inactive” each time. The inhibition entry (with Punta Toro virus; in the data set on Human respirovirus 3; in the data set with Coxsackievirus B4; in data set [6]; with Influenza A virus [7]; in data set [8]) was “inactive” throughout. The inhibition result (in the data set on Influenza B virus; in data set [9]; in the data set on Human alphaherpesvirus 2; with Felid alphaherpesvirus 1; in the data set with Human alphaherpesvirus 1 [11]; with Sindbis virus) was “inactive” throughout.
Take `CCOP(=O)(OCC)[C@@H]1C[C@H](C(=O)Nc2ccccc2Br)ON1C` (mixture of isomers): the Activity result (in the data set on HEL; with Vero; in the data set on MDCK; in data set [10]; with HeLa) was “Non-toxic” throughout. For the same compound, the inhibition result (with Human alphaherpesvirus 1 [1]; in [2]; in [3]; in the data set on Feline coronavirus; in [4]; in the data set with Influenza A virus [5]) was “inactive” each time. For the same compound, the inhibition result (with Punta Toro virus; with Human respirovirus 3; in the data set on Coxsackievirus B4; in data set [6]; with Influenza A virus [7]; in [8]) was “inactive” in each case. Moreover, the inhibition result (with Influenza B virus; in data set [9]; in the data set on Human alphaherpesvirus 2; with Felid alphaherpesvirus 1; in the data set with Human alphaherpesvirus 1 [11]; in the data set on Sindbis virus) was “inactive” each time.
Regarding `CCOP(=O)(OCC)[C@H]1C[C@H](C(=O)Nc2ccc(C#N)cc2)ON1C` (racemic), the Activity result (with HEL; in the data set on Vero; in the data set on MDCK; in data set [10]; with HeLa) was “Non-toxic” each time. The inhibition result (in the data set with Human alphaherpesvirus 1 [1]; in [2]; in data set [3]; in the data set with Feline coronavirus; in [4]; with Influenza A virus [5]) was “inactive” each time. Moreover, the inhibition entry (in the data set on Punta Toro virus; in the data set on Human respirovirus 3; with Coxsackievirus B4; in data set [6]; in the data set with Influenza A virus [7]; in [8]) was “inactive” in each case. Besides, the inhibition entry (in the data set on Influenza B virus; in data set [9]; in the data set on Human alphaherpesvirus 2; in the data set with Felid alphaherpesvirus 1; in the data set with Human alphaherpesvirus 1 [11]; in the data set with Sindbis virus) was “inactive” each time.
Turning to `CCOP(=O)(OCC)[C@H]1C[C@H](C(=O)Nc2cc(OC)cc(OC)c2)ON1C` (mixture of isomers), the Activity result (in the data set with HEL; in the data set on Vero; with MDCK; in data set [10]; in the data set with HeLa) was “Non-toxic” in each case. Also, the inhibition entry (in the data set on Human alphaherpesvirus 1 [1]; in [2]; in [3]; in the data set on Feline coronavirus; in data set [4]; in the data set with Influenza A virus [5]) was “inactive” in each case. In addition, the inhibition entry (in the data set with Punta Toro virus; in the data set with Human respirovirus 3; in the data set on Coxsackievirus B4; in data set [6]; in the data set on Influenza A virus [7]; in data set [8]) was “inactive” in each case. Further, the inhibition entry (with Influenza B virus; in data set [9]; in the data set with Human alphaherpesvirus 2; with Felid alphaherpesvirus 1; in the data set with Human alphaherpesvirus 1 [11]; in the data set on Sindbis virus) was “inactive” in each case.
